Measured values published in ChEMBL document CHEMBL1146535, “New manzamine alkaloids with activity against infectious and tropical parasitic diseases from an Indonesian sponge” (J Nat Prod, 2003).
Converted amounts (≈) assume the structure as drawn. The source made the active and inactive calls. No cut-off for these calls is given here.

Key:
[1] = test system: Plasmodium falciparum; experiment: Antimalarial activity against Plasmodium falciparum D6; format: functional, organism-based
[2] = test system: Plasmodium falciparum; experiment: Antimalarial activity against chloroquine-resistant Plasmodium falciparum W2; format: functional, organism-based
[3] = test system: Leishmania donovani; experiment: Antileishmanial activity against Leishmania donovani promastigotes expressing luciferase; format: functional, organism-based
Method in brief: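 Transgenic L. donovani promastigote line stably expressing luciferase used as the test organism. Pentamidine and amphotericin B run alongside as reference antileishmanials.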

[4] = test system: Vero; experiment: Cytotoxicity against african green monkey Vero cells; format: cell-based; conditions: chlorocebus sabaeus
[5] = test system: Mycobacterium tuberculosis; experiment: Antimycobacterial activity against Mycobacterium tuberculosis H37Rv; format: functional
[6] = test system: Human immunodeficiency virus 1; experiment: Antiviral activity against HIV1 in human PBM cells; format: functional, organism-based; conditions: Human immunodeficiency virus 1, PBMC
[7] = Cytotoxicity against human […] cells; format: functional, cell-based
[8] = test system: HT-29; experiment: Cytotoxicity against human HT-29 cells; format: functional, cell-based
[9] = Cytotoxicity against human H116 cells; format: functional, cell-based
[10] = Cytotoxicity against mouse MS1 cells; format: cell-based; conditions: MS-1

## O=C1[C@@H]2CCCCCCN2[C@@H]2[C@]13CN1CCCC/C=C\CC[C@]2(O)C=C(c2nccc4c2[nH]c2ccc(O)cc24)[C@@H]3CC1
[1]
  Activity: inactive
[2]
  Activity: inactive
[3]
  Activity: inactive
[4]
  Activity: Non-toxic

## O=C1NCCc2c1[nH]c1ccccc21
[1]
  Activity: inactive
[2]
  Activity: inactive
[3]
  Activity: inactive
[4]
  Activity: Non-toxic

## O=C1CCCN2[C@@H]3[C@@]45CN6CCCC/C=C\CC[C@]3(C=C(c3nccc7c3[nH]c3ccccc37)[C@@H]4CC6)O[C@@]2(CC1)C5
[5]
  MIC: 128 µg/mL (≈ 227 µM)
[1]
  Activity: inactive
[2]
  Activity: inactive
[3]
  Activity: inactive
[4]
  Activity: Non-toxic

## Oc1cccc2c1[nH]c1c(C3=C[C@@]4(O)CC/C=C\CCCCN5CC[C@@H]3[C@]3(CC6/C=C\CCCCN6[C@H]34)C5)nccc12 (stereo not given in full)
[5]
  MIC: 0.91 µg/mL (≈ 1.61 µM)
[4]
  Activity: 1100 ng/mL
[6]
  EC50: 4200 nM

## O[C@]12C=C(c3nccc4c3[nH]c3ccccc34)C3CCN(CCCC/C=C\CC1)C[C@@]31C[C@]34CC[C@H](CCCN3[C@H]12)O4 (stereo not given in full) [6-Deoxymanzamine X]
[5]
  MIC: 1.77 µg/mL (≈ 3.13 µM)
[1]
  IC50: 1.3 µg/mL (≈ 2.3 µM)
[2]
  IC50: 1.4 µg/mL (≈ 2.48 µM)
[3]
  IC50: 3.2 µg/mL (≈ 5.67 µM)
  IC90: 7.5 µg/mL (≈ 13.3 µM)
[4]
  Activity: 4760 ng/mL
[7]
  IC50: 1 µg/mL (≈ 1.77 µM)
[8]
  IC50: 0.5 µg/mL (≈ 0.885 µM)
[9]
  IC50: 0.5 µg/mL (≈ 0.885 µM)
[10]
  IC50: 1 µg/mL (≈ 1.77 µM)
[6]
  EC50: 1600 nM

## C1=C(c2nccc3c2[nH]c2ccccc23)[C@@H]2CCN3CCCC/C=C\CC[C@]14O[C@@]15/C=C\CCCCN1[C@@H]4[C@]2(C3)C5 [12,34-OXAMANZAMINE A]
[2]
  Activity: inactive
[4]
  Activity: Non-toxic

## O[C@@H]1CCCN2[C@@H](CC1)C[C@]13CN4CCCC/C=C\CC[C@](O)(C=C(c5nccc6c5[nH]c5ccccc56)[C@@H]1CC4)[C@H]23 [32,33-DIHYDRO-31-HYDROXYMANZAMINE A]
[1]
  Activity: inactive
[2]
  Activity: inactive
[3]
  Activity: inactive
[4]
  Activity: Non-toxic

## O=C(c1c[nH]cn1)c1nccc2c1[nH]c1ccccc12 [DES-N-METHYLXESTOMANZAMINE A]
[1]
  Activity: inactive
[2]
  Activity: inactive
[3]
  IC50: 35 µg/mL (≈ 133 µM)
  IC90: > 50 µg/mL
[4]
  Activity: Non-toxic

## OC1=C[C@@]2(O)CC/C=C\CCCCN3CC[C@@H]1[C@]1(C[C@@H]4/C=C\CCCCN4[C@H]12)C3 [IRCINOL A]
[3]
  IC50: 0.9 µg/mL (≈ 2.26 µM)
  IC90: 1.7 µg/mL (≈ 4.27 µM)

## O[C@]12C=C(c3nccc4c3[nH]c3ccccc34)[C@@H]3CCN(CCCC/C=C\CC1)C[C@@]31C[C@@H]3/C=C\CCCCN3[C@H]12 [MANZAMINE A]
[5]
  MIC: 1.53 µg/mL (≈ 2.79 µM)
[4]
  Activity: 1200 ng/mL
[6]
  EC50: 590 nM

## O=C1CCCN2[C@@H](CC1)C[C@]13CN4CCCC/C=C\CC[C@](O)(C=C(c5nccc6c5[nH]c5ccccc56)C1CC4)[C@H]23 (stereo not given in full) [MANZAMINE E]
[5]
  MIC: 3.76 µg/mL (≈ 6.66 µM)
[4]
  Activity: Non-toxic

## O=C1CCCN2[C@@H](CC1)C[C@]13CN4CCCC/C=C\CC[C@](O)(C=C(c5nccc6c5[nH]c5c(O)cccc56)C1CC4)[C@H]23 (stereo not given in full) [MANZAMINE F]
[5]
  MIC: 2.56 µg/mL (≈ 4.41 µM)
[4]
  Activity: Non-toxic

## Oc1ccc2[nH]c3c(C4=C[C@@]5(O)CC/C=C\CCCCN6CC[C@@H]4[C@@]4(C6)C[C@@]67CC[C@@H](CCCN6[C@H]45)O7)nccc3c2c1 [MANZAMINE X]
[1]
  IC50: 0.95 µg/mL (≈ 1.64 µM)
[2]
  IC50: 2 µg/mL (≈ 3.44 µM)
[3]
  IC50: 5.7 µg/mL (≈ 9.81 µM)
  IC90: 11 µg/mL (≈ 18.9 µM)
[4]
  Activity: Non-toxic
[7]
  IC50: 5.1 µg/mL (≈ 8.78 µM)
[8]
  IC50: 0.5 µg/mL (≈ 0.861 µM)
[9]
  IC50: 5.1 µg/mL (≈ 8.78 µM)
[10]
  IC50: 5.1 µg/mL (≈ 8.78 µM)

## c1ccc2c(c1)[nH]c1cnccc12 [NORHARMANE]
[1]
  Activity: inactive
[2]
  Activity: inactive
[3]
  Activity: inactive
[4]
  Activity: Non-toxic
